Screening results from PubChem BioAssay.
Autophagy mod: modulators of autophagy. MEF GFP-LC3 puncta imaging; test concentration mostly 10 µM. calls only at 10 µM (by protocol). 190,000 compounds, 0.98% hits;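 active = percentage of spot-positive cells more than 3 SD above its plate mean, without a fluorescence outlier flag or 80% toxicity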;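 note: spot-positive cell cutoff set from DMSO-treated cells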
Dynein cargo inh: dynein cargo transport inhibition. 3617.4 mouse cells, GR-EGFP nuclear translocation imaging; test concentration mostly 20 µM; stimulated with dexamethasone, 1 µM; hits give low values. AID 1381. z-score, hits read low. 220,000 compounds, 0.47% hits;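 active = plate z-score of nuclear minus cytoplasmic receptor signal below a set negative limit, without overly bright fluorescence or cell loss, cut at about -3.5 in these data, passing the limit was not always enough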;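 note: z-score of nuclear minus cytoplasmic ring GR-EGFP intensity difference per well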
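Medium: Induction medium lacking tetracycline, stripped serum | Probe or stimulus: 1.0 µM final dexamethasone stimulus | Schedule: 48 h induction, then 1 h compound, then 30 min agonist, 37 °C | Signal: Automated 10x imaging of fixed Hoechst-stained cells | Evaluation: Per-cell GR-EGFP intensity, nucleus versus surrounding cytoplasmic ring, well-averaged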
PTEN del growth: growth suppressors of cells with PTEN tumor suppressor deletion; AID 827; viability, % at 10 µM; 140,000 compounds, 1.2% hits; HCT116 PTEN-null viability, CellTiter-Glo, 60 h; hits give low values;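 active = viability at or below a set limit, 4 SD under the median of all tested compounds, cut at about 3.7% in these data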;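 note: PTEN knockout HCT116 line with beta catenin targeted HCT116 as companion control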
SDO1 yeast rescue: restores growth of sdo1-depleted yeast. 140,000 compounds, 0.21% hits. z-score at 10 µM. S. cerevisiae sdo1-depleted JHY4D growth rescue, OD600 30 h; hits give high values; pdr5 snq2 efflux-pump mutant strain;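 active = z-score above 3 at both the 24 hr and the 30 hr optical density reads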;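 note: z-score against mean and SD of all compound wells on the same plate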
bCat KO growth: beta-catenin-lacking colon tumor cell growth suppression. HCT116 beta-catenin knockout viability, CellTiter-Glo, 60 h; hits give low values. viability, % at 10 µM. 140,000 compounds, 1.5% hits. AID 818;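 active = viability at or under a set limit, the compound median less 4 SD, cut at about 6% in these data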;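 note: 0% = Hyamine 1622 control at 20 µM and 100% = untreated cell control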
* = called active by the depositor; i = inactive; nt = no result shown; + = active, no number. Hits are enriched below; roughly 2.2% of the tested compounds scored in any of these assays.

SMILES | Autophagy mod | Dynein cargo inh | PTEN del growth | SDO1 yeast rescue | bCat KO growth
Cc1cc(C)c2[nH]c(=O)c(CN(CC3CCCO3)S(=O)(=O)c3ccc4c(c3)OCCO4)cc2c1 (centres undefined) | i | 0.9 | 97 | -1.2 | 96
CC1=CC2=NC(=O)/C(=C\c3ccc(-c4cccc(Cl)c4)o3)C(=N)N2O1 | + | 7.9 | 92 | -1.7 | 103
Fc1ccc(/C=C2\CCCC3=C2Nc2ncnn2C3c2ccc(F)cc2)cc1 (centres undefined) | i | -3 | 1.8* | -2.9 | 2.0*
O=C(OCc1nnc(-c2ccc(Cl)cc2)o1)c1ccc(O)cc1 | i | -0.43 | nt | nt | nt
Oc1ccc(CN2CCc3ccccc3C2)c2cccnc12 | i | -0.72 | 1.7* | 0.13 | 2.1*
COc1ccc([N+](=O)[O-])cc1NC(=S)NC(NC(C)=O)C(Cl)(Cl)Cl (centres undefined) | nt | 0.32 | nt | nt | nt
Cc1ccc(C(=O)C[n+]2cc(-c3ccc(C)cc3)n3c2CCCCC3)cc1 | i | 0.93 | 5 | 0.44 | 3.5*
O=C1c2ccccc2C(=O)C12OC2c1ccc(Cl)cc1Cl (centres undefined) | i | -4.6* | 1.7* | -1.9 | 2.6*
CCOC(=O)N1CCN(Cc2ccc(O)c3ncccc23)CC1 | i | -0.42 | nt | nt | nt
Cc1nc(NCc2ccc3c(c2)OCO3)c2nnn(Cc3ccccc3)c2n1 | + | 0.67 | 14 | -1.6 | 20
CC(C)[C@H](NS(=O)(=O)c1ccccc1)C(=O)OCC(=O)N1N=C(c2ccc(Cl)cc2)CC1c1ccco1 (some centres undefined) | i | -0.33 | 38 | 0.04 | 53
Cc1ccc(S(=O)(=O)c2c(N)n(-c3ccccc3)c3nc4ccccc4nc23)cc1 | i | 0.11 | 72 | -0.04 | 79
Cc1cc2ncn(-c3ncnc4scc(-c5ccccc5)c34)c2cc1C | i | -0.07 | 73 | -2.1 | 55
COc1ccc(OCC(O)Cn2c(=N)n(Cc3ccccc3)c3ccccc32)cc1 (centres undefined) | i | i | 1.4* | 0.02 | 0.8*
O=S(NC1CCCCC1)C12CC3CC(CC(C3)C1)C2 (centres undefined) | i | -0.88 | 74 | 0.33 | 80
CC(C)Oc1ccc(/C=N/NC(=O)C(CSCc2ccccc2)NC(=O)c2ccc([N+](=O)[O-])cc2)cc1 (centres undefined) | + | 0.36 | 36 | -1.6 | 71
CCCC(=O)NCCSC | i | 0.75 | 81 | 0.47 | 98
Cc1ccc(/C=C(\C#N)C(=O)Nc2c(C)cccc2C)s1 | i | -0.34 | nt | -0.12 | 86
Clc1ccccc1/C=N/NC1=Nc2cccc3cccc1c23 | + | -1.5 | 43 | -0.37 | 42
Oc1cccc(/C=N/Nc2cc(N3CCOCC3)nc(N3CCOCC3)n2)c1 | i | -0.57 | 52 | 0.33 | 51
CC(NC(=O)Nc1nnc(C(F)(F)F)s1)(C(F)(F)F)C(F)(F)F | i | -0.68 | 1.8* | -0.76 | 2.4*
NC(=O)c1cc(C(=O)c2ccc(Cl)cc2)c[nH]1 | i | -0.52 | nt | nt | nt
O=C(Nc1ccc(F)cc1)N1CCC(c2nc3c(nnn3Cc3ccccc3Cl)c(=O)[nH]2)CC1 | i | -0.33 | nt | nt | nt
COc1cc(SC)ccc1C(=O)Nc1ccccn1 | nt | 0.14 | nt | nt | nt
COc1ccc(Nc2nc3cc(C)ccc3cc2C#N)c(OC)c1 | + | 0.4 | nt | nt | nt
SMILES | Autophagy mod | Dynein cargo inh | PTEN del growth | SDO1 yeast rescue | bCat KO growth
COc1ccc(OC)c(NC(=O)CSc2ccc3ccccc3c2)c1 | i | -0.34 | 94 | -0.15 | 99
C/C(=N\NC(=O)c1cc(-c2cccc([N+](=O)[O-])c2)n[nH]1)c1ccccc1O | i | 0.68 | 2.9* | -1.4 | 9
OCCNCc1ccc(OCc2ccc(Cl)cc2Cl)cc1 | i | 2.1 | nt | nt | nt
CC(C)CN(CC(C)C)C(=O)CCCC(=O)N(CC(C)C)CC(C)C | i | 1.7 | 85 | 0.3 | 85
O=C(NC(=S)Nc1ccc2cn[nH]c2c1)c1ccccc1 | i | -1.1 | nt | nt | nt
Cc1ccc(-c2nc(NC(=O)c3nn(C)cc3[N+](=O)[O-])sc2C)cc1C | i | -2.1 | 1.4* | 0.27 | 1.6*
CCC(C)c1ccc2oc(-c3ccc(NC(=O)Cn4cnc5c(=O)n(C)c(=O)n(C)c54)cc3)nc2c1 (centres undefined) | i | 1.9 | 1.5* | -0.82 | 1.6*
CCc1nnc(NS(=O)(=O)c2ccc(N3C(=O)c4ccccc4C3=O)cc2)s1 | i | -0.62 | nt | nt | nt
CN1\C(=C/C=C/C=C/C=[N+](C)C)C(C)(C)c2ccccc21 | + | 0.42 | nt | nt | nt
Cc1cc(C(=O)N/N=C/c2cccc([N+](=O)[O-])c2)c(C)o1 | i | 1.4 | 90 | -0.62 | 82
O=C(NCc1nc2ccccc2[nH]1)C1=C[C@H](c2ccc3c(c2)OCO3)C[C@H](OCCCCO)O1 | i | 1.6 | nt | nt | nt
NC(=O)C[n+]1ccc(/C=N/O)cc1 | + | -0.82 | nt | nt | nt
Cc1ccc(CNC(=O)CC2C(=O)Nc3c2c(=O)n(C)c(=O)n3Cc2ccccc2)cc1 (centres undefined) | i | -0.5 | 84 | 0.1 | 86
Cc1ccc(Nc2c([N+](=O)[O-])c(=O)n(C)c3ccccc23)cc1C | i | -0.093 | 89 | -0.94 | 83
CCCCCOc1ccc(Br)cc1CSC(=N)N | i | 3.1 | 0.8* | -0.72 | 1.3*
CCN(CC)CC(C)OC(=O)c1ccccc1Cl (centres undefined) | + | -0.18 | nt | nt | nt
COc1ccc(C(=O)/C(=C\c2ccco2)N2C=CC=CC2=C(C#N)C#N)cc1 | i | 0.1 | 11 | -1.3 | 9
Cc1noc(C)c1COC(=O)CCc1nc2ccccc2c(=O)[nH]1 | i | 0.79 | 98 | 0.7 | 98
CCCC(=O)Nc1ccc(C)c(O)c1 | i | 0.34 | 1.0* | 0.66 | 1.0*
CC1(C)CC(=O)C(CC(=O)Nc2cc(C(F)(F)F)ccc2Cl)C(=O)C1 | i | -1.2 | nt | nt | nt
Cc1ccc(Cn2ccc(NC(=O)c3nn(C)cc3[N+](=O)[O-])n2)cc1 | i | -1.4 | 2.6* | 0.73 | 5.0*
C#CCOCCOCCOCCNc1nc(N2CCN(C(=O)[C@H](CCCCN)n3cc(C(N)CO)nn3)CC2)nc(N2CCN(C(=O)[C@H](CCC(=O)O)n3cc(C(N)[C@H](C)CC)nn3)CC2)n1 (some centres undefined) | i | -0.16 | nt | nt | nt
N#C/C(=C\C=C\c1ccccc1)c1nc(-c2ccc3c(c2)OCO3)cs1 | + | -1.8 | 108 | -1.1 | 91
CC(=O)Nc1ccc(NC(=O)COC(=O)c2c3c(nc4ccccc24)CCN(Cc2ccccc2)C3)cc1 | + | -0.56 | 64 | 1.7 | 62
CCCOC(=O)c1cc(-c2ccc(/C=C3/C(=O)N(C)C(=O)C(C#N)=C3C)o2)ccc1Cl | i | -3.7* | nt | nt | nt
O=C(OCCN1C(=O)c2cccc3c(N4CCOCC4)ccc(c23)C1=O)c1ccccc1Cl | + | 0.97 | 5 | -0.39 | 5.3*
O=[N+]([O-])c1ccc(O)c(/C=N/Nc2nc3ccccc3[nH]2)c1 | i | -1.2 | 5 | 0.09 | 4.2*
Cc1cc(C)c2c(=O)n(CC(=O)Nc3cccc(Cl)c3C)sc2n1 | nt | -1.1 | nt | nt | nt
Cc1ccc(OCC(=O)N/N=C/c2cn(Cc3ccccc3)c3ccccc23)cc1 | i | 1.6 | 82 | -1.2 | 79
COc1ccc2nccc(/C=C/c3ccnc4ccc(OC)cc34)c2c1 | nt | -0.048 | nt | nt | nt
